Assay [1] deals with Encephalitozoon cuniculi. The assay can be described thus: Activity of Encephalitozoon cuniculi polyamine oxidase assessed as hydrogen peroxide release by spectrophotometry. The procedure, abridged:
(§1)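 Crude enzyme came from mature E. cuniculi spores collected from culture overlay. Spores were washed in PBS pH 6.8, given 1% SDS for 5 min, glass-bead disrupted to >80% breakage, and clarified at 2,200 × g. The 1 ml assay at 37°C held 0.1 M glycine pH 7.0, 10 U horseradish peroxidase, 5 mM ABTS and 22–220 μg protein. Substrate started the reaction. A420 was followed 15 or 30 min; initial linear rate minus no-substrate control.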

The test system of assay [2] is Encephalitozoon cuniculi. The assay can be described thus: Activity of Encephalitozoon cuniculi polyamine oxidase assessed as hydrogen peroxide release by spectrophotometry in presence of 1,15-bis{N-[O-phenyl)benzylamino}-4,12-diazapentadecane. Summed up: (§2)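 Crude spore extract (SDS-washed spores, glass-bead disrupted, clarified at 2,200 × g) in 0.1 M glycine, pH 7.0, with horseradish peroxidase and ABTS. Runs used N1-acetylspermine at 100–2,000 μM, alone or with the analog fixed at 5, 50 or 100 μM; the analog alone was run at 1–25 μM. Reactions were started with 67 μg extract, and A420 was read for 15 min. Kinetic constants came from Hanes-Woolf plots ([S]/V vs [S]).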

Assay [3] relates to Encephalitozoon cuniculi. The assay can be described thus: Activity of Encephalitozoon cuniculi polyamine oxidase assessed as hydrogen peroxide release per mg protein by spectrophotometry relative to 0.1 mM N'-acetylspermine. Summed up: as §1
The test system of assay [4] is Encephalitozoon cuniculi. The assay can be described thus: Activity of Encephalitozoon cuniculi polyamine oxidase assessed as hydrogen peroxide release per mg protein by spectrophotometry relative to 1 mM N'-acetylspermine. The procedure, abridged:
as §1

Assay [5] can be described thus: Inhibition of Encephalitozoon cuniculi polyamine oxidase assessed as hydrogen peroxide release using N'-acetylspermine substrate by spectrophotometry. The procedure, abridged: as §2
The test system of assay [6] is Encephalitozoon cuniculi. The assay can be described thus: Activity of Encephalitozoon cuniculi polyamine oxidase assessed as hydrogen peroxide release per mg protein by spectrophotometry. The procedure, abridged:
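Enzyme was a clarified glass-bead homogenate of SDS-washed mature spores (>80% breakage). Reactions at 37°C held 0.1 M glycine, pH 7.0, 10 U HRP, 5 mM ABTS and 22–220 μg protein, and were started with substrate (1 mM N1-acetylspermine or another, e.g. 0.1 mM). Peroxide was followed as ABTS oxidation at 420 nm (ε 3.6 × 10⁴ M⁻¹ cm⁻¹) for 15 or 30 min. Values are the initial linear rate minus a no-substrate control.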

Molecules are shown by their SMILES. Where “and” joins values, the source holds several entries; their conditions need not be identical. Equal entries are not always repeated.

A word on the Km: it is the concentration of substrate that gives half-maximal velocity. In general, Vmax refers to the top rate of the reaction or transport when substrate is in excess. In general, Ki refers to the dissociation constant of the complex between target and ligand, obtained from inhibition or displacement.

With `CC(=O)NCCCNCCCCNCCCN`, in the assay with Encephalitozoon cuniculi [1], the Km was 30 µM and the Vmax amounted to 10 µM/min. In the assay on Encephalitozoon cuniculi [2], the Km came to 15 µM and the maximal velocity (Vmax) was determined as 17.5 µM/min.
Regarding `c1ccc(-c2ccccc2CNCCCNCCCCCCCNCCCNCc2ccccc2-c2ccccc2)cc1`, in the assay on Encephalitozoon cuniculi [1], the Km was 2 µM and the Vmax was 7.6 µM/min. Moreover, in the assay on Encephalitozoon cuniculi [3], the fold change (FC) was 0.8. Further, the fold change (FC) in the assay on Encephalitozoon cuniculi [4] worked out at 0.31. Also, in assay [5], the inhibition constant (Ki) amounted to 40 µM.
On to `c1ccc(CNCCCNCCCCCCCNCCCNCc2ccccc2)cc1`, for which the fold change (FC) in the assay with Encephalitozoon cuniculi [3] was 0.98; in the assay on Encephalitozoon cuniculi [4], 0.89. For the same compound, in the assay with Encephalitozoon cuniculi [6], the Activity was 1370 nmol/min and 690 nmol/min.

(Values after ChEMBL document CHEMBL1649171, “Metabolism of an alkyl polyamine analog by a polyamine oxidase from the microsporidian Encephalitozoon cuniculi” (Antimicrob Agents Chemother, 2009).)
